Key:
HeLa [1] = assay: The compound was tested for its ability to enhance the cytotoxicity of ACNU toward HeLa S3 cells at 10 uM dose; format: functional, Homo sapiens
Method in brief: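 HeLa S3 cervical tumour cells (AGAT activity 418 fmol/mg protein) pretreated 2 h with test compound […], then exposed to increasing ACNU concentrations. Dose-modifying factor = IC50 for ACNU alone divided by IC50 for compound pretreatment followed by ACNU.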

[2] = target: T1, Methylated-DNA--protein-cysteine methyltransferase (Homo sapiens, UniProt P16455); assay: In vitro inhibitory activity against human O6-alkylguanine-DNA alkyltransferase (AGAT)
T1 sequence (P16455 whole entry): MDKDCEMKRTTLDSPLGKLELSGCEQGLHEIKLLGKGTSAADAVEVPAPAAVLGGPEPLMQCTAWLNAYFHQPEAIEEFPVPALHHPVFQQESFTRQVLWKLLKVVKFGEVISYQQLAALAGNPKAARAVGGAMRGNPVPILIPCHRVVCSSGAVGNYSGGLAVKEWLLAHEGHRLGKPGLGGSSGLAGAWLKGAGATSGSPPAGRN

HeLa [3] = assay: The compound was tested for its ability to enhance the cytotoxicity of ACNU toward HeLa S3 cells at 0.1 uM dose; format: functional, Homo sapiens
Method in brief: (§1)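 HeLa S3 cervical tumour cells (AGAT activity 418 fmol/mg protein) pretreated with test compound for 2 h at 0.01, 0.1, 1 or 10 μM, then exposed to increasing ACNU concentrations. Cytotoxicity measured by a previously reported method. Dose-modifying factor = IC50 for ACNU alone divided by IC50 for compound pretreatment followed by ACNU.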

HeLa [4] = assay: The compound was tested for its ability to enhance the cytotoxicity of ACNU toward HeLa S3 cells at 1 uM dose; format: functional, Homo sapiens; method in brief: as §1
[5] = The compound was tested for its ability to enhance the cytotoxicity of ACNU toward HeLa S3 cells at 10 uM dose; 'b' means toxicity appeared at this dose; format: cell-based; settings: human; method in brief: as §1
HeLa [6] = assay: The compound was tested for its ability to enhance the cytotoxicity of ACNU toward HeLa S3 cells at 0.01 uM dose; format: functional, Homo sapiens; method in brief: as §1

| IC50 [2] | Compound | Dose-modifying factor (HeLa [1]) | Dose-modifying factor (HeLa [3]) | Dose-modifying factor (HeLa [4]) | Dose-modifying factor [5] | Dose-modifying factor (HeLa [6]) |
| --- | --- | --- | --- | --- | --- | --- |
| 170 µM | Nc1cc(OCc2ccccc2)nc(N)n1 | 1 |  |  |  |  |
|  | Nc1nc(N)c([N+](=O)[O-])c(OCc2ccccc2)n1 |  | 1.2 | 4 | Toxicity appeared at this dose |  |
|  | Nc1nc(N)c([N+](=O)[O-])c(OCc2ccncc2)n1 |  | 1.2 | 3.9 | Toxicity appeared at this dose |  |
|  | Nc1nc(N)c(N=O)c(OCc2ccc(F)cc2)n1 |  | 5.8 | 9.2 | Toxicity appeared at this dose | 1.4 |
|  | Nc1nc(N)c([N+](=O)[O-])c(OCc2ccccc2F)n1 |  | 1 | 1.1 | Toxicity appeared at this dose |  |
|  | Nc1nc(N)c([N+](=O)[O-])c(OCc2ccc(F)cc2)n1 |  | 1.5 | 5.1 | Toxicity appeared at this dose |  |
|  | Nc1nc(N)c([N+](=O)[O-])c(OCc2ccccn2)n1 |  | 1 | 1 | Toxicity appeared at this dose |  |
|  | Nc1nc(N)c([N+](=O)[O-])c(OCc2cccc(F)c2)n1 |  | 1.2 | 4.8 | Toxicity appeared at this dose |  |
|  | Nc1nc(N)c(N=O)c(OCc2ccncc2)n1 |  | 2.9 | 7.3 | Toxicity appeared at this dose | 1 |
|  | Nc1nc(N)c([N+](=O)[O-])c(OCc2cccnc2)n1 |  | 1.2 | 3.6 | Toxicity appeared at this dose |  |
| 0.13 µM | Nc1nc(N)c(N=O)c(OCc2ccccc2)n1 |  | 4.3 | 8.8 |  | 1.2 |
|  | Nc1nc(OCc2ccccc2)c2nc[nH]c2n1 [6-O-BENZYLGUANINE] | 7.6 | 1.3 | 4.4 |  |  |

— ChEMBL document CHEMBL1131470, “Inhibition of human O6-alkylguanine-DNA alkyltransferase and potentiation of the cytotoxicity of chloroethylnitrosourea by 4(6)-(benzyloxy)-2,6(4)-diamino-5-(nitro or nitroso)pyrimidine derivatives and analogues” (J Med Chem, 1998)
